Measured values of several laboratories.
Each line is one published result; the experiments were not run side by side.
Observed: cell growth or viability

With `CN1CCC(NC2CCc3[nH]c4c(C(N)=O)ccc(-c5ccccc5Cl)c4c3C2)CC1` (stereo not drawn) the IC50 was 0.00017 µM (RKO; 96 h).
The IC50 of `O=C(N[C@@H](CSCc1ccc([N+](=O)[O-])cc1)C(=O)NO)c1ccccc1` is reported as 10.1 µM (HCC4006; MTT; 48 h).
`COc1cccc2c1C(=O)c1c(O)c3c(c(O)c1C2=O)C[C@@](O)(C(=O)CO)C[C@@H]3O[C@H]1C[C@H](N)[C@H](O)[C@H](C)O1` has an IC50 of 0.00473 µM (RKO; 96 h).
`C[C@H](Nc1ccc2c(c1)OCCn1cc(N3C(=O)OC[C@H]3C(F)F)nc1-2)C(N)=O` has an EC50 of 0.0154 µM (HCC202; ATP luminescence; 5 days).
`Nc1nc(S)nc(O)c1N=Cc1cn(-c2ccccc2)nc1-c1ccc([N+](=O)[O-])cc1` gave a CC50 of greater than 40 µM (CCRF-CEM; 48 h).
`CC(=O)ON=C1C=CC(=C(C#N)c2ccccc2)C=C1` has an IC50 of 27.4 µg/mL (HDF-1; MTT; 24 h).
For `COc1ccc(-c2nn(-c3ccccc3)cc2C=Nc2c(N)nc(S)nc2O)cc1`, the CC50 was less than 20 µM (CCRF-CEM; 48 h).
`O=C(N[C@@H](CSCc1nc2cc([N+](=O)[O-])ccc2[nH]1)C(=O)NO)c1ccccc1` has an IC50 of less than 500 µM (HCC4006; MTT; 48 h).
For `Nc1nc(S)nc(O)c1N=Cc1cn(-c2ccccc2)nc1-c1ccccc1`, the CC50 was less than 20 µM (CCRF-CEM; 48 h).
With `Cc1nc(Nc2ncc(C(=O)Nc3c(C)cccc3Cl)s2)cc(N2CC[C@H](O)C2)n1` the inhibition was 14% (CCRF-CEM; ATP luminescence; 10 µM, 72 h).
For `Nc1nc(S)nc(O)c1N=Cc1cn(-c2ccccc2)nc1-c1ccc(Cl)cc1`, the CC50 was 15.1 µM (CCRF-CEM; 24 h).
`C=C(NC(=O)C(=C)NC(=O)c1csc(C2=N[C@@H]3c4csc(n4)[C@H]4NC(=O)c5csc(n5)[C@H]([C@](C)(O)[C@@H](C)O)NC(=O)[C@H]5CSC(=N5)/C(=C/C)NC(=O)[C@H]([C@@H](C)O)NC(=O)c5csc(n5)[C@]3(CC2)NC(=O)[C@H](C)NC(=O)C(=C)NC(=O)[C@H](C)NC(=O)[C@H]([C@@H](C)CC)N[C@@H]2C=Cc3c([C@H](C)O)cc(nc3[C@H]2O)C(=O)O[C@@H]4C)n1)C(N)=O` has an EC50 of 1.2 µM (ES-2).
